Test results: ChEMBL document CHEMBL4251680, “Catecholic Isoquinolines from Portulaca oleracea and Their Anti-inflammatory and β2-Adrenergic Receptor Agonist Activity” (J Nat Prod, 2018)

What was measured:
[1] = target: T1, Beta-2 adrenergic receptor (Homo sapiens, UniProt P07550); experiment: Agonist activity at human beta2-AR expressed in CHOK1 cells co-expressing Galpha15 at 100 uM measured after 21 secs to 120 secs by Calcium-4 dye based FLIPR assay relative to 1 uM isoproterenol; type: functional, cell-based
Summary of the method: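 CHO-K1/Gα15 cells stably expressing β2-AR, grown in Ham's F12 with 10% FBS, hygromycin B and zeocin. Plated at 1.5 × 10^4 cells/well, 18 h, then loaded with FLIPR Calcium 4 dye for 1 h at 37 °C and 15 min at room temperature. Compounds from DMSO stocks diluted in HBSS/20 mM HEPES pH 7.4, added at 21 s. Read 120 s; stimulation ratio = (ΔRFU − background) relative to isoproterenol.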
Target sequence in this assay (P07550 whole entry, looked up): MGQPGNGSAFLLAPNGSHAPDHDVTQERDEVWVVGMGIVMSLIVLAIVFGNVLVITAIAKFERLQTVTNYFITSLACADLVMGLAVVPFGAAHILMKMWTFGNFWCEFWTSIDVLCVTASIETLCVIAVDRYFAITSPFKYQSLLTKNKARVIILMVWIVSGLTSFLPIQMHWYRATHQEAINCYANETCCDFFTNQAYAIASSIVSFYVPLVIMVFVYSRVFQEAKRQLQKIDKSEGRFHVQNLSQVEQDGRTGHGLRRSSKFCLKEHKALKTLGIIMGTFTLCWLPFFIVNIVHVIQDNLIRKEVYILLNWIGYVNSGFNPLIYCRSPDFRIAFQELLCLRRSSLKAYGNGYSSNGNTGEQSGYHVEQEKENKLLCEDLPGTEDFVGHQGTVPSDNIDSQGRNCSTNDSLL

[2] = test system: RAW264.7; experiment: cells; settings: Mus musculus, RAW264.7, 24 h
[3] = target: T1, Beta-2 adrenergic receptor; experiment: Agonist activity at human beta2-AR expressed in CHOK1 cells co-expressing Galpha15 measured after 21 secs to 120 secs by Calcium-4 dye based FLIPR assay; type: functional, cell-based
Target sequence in this assay (P07550 whole entry): as the sequence (P07550 whole entry, looked up) above

Structure (SMILES)	Activity [1] [%]	EC50 [2] [µM]	EC50 [3] [µM]
NCCc1ccc(O)c(O)c1 [DOPAMINE]	86.4	18	–
NCCc1ccc(O)c(O)c1S(=O)(=O)O	39.3	310	–
CC1=NCCc2cc(O)c(O)cc21	37.7	209	–
CC(C)C[C@H]1NCCc2cc(O)c(O)cc21	70.9	498	–
O=C1c2cc(O)c(O)cc2CCn2cccc21	-11.5	225	–
C[C@@H]1NCCc2cc(O)c(O)cc21	35.5	58.7	–
Oc1cc2c(cc1O)CCN=C2	41.1	248	–

The remaining lines, values ahead:

Activity [1] [%]	EC50 [2] [µM]	EC50 [3] [µM]	Structure (SMILES)
42	36.3	–	CCOC(=O)CC[C@@H]1NCCc2cc(O)c(O)cc21
–	82.4	–	O=C(NO)c1ccc(O)c(O)c1
90.8	107	0.0879	Oc1cc2c(cc1O)[C@@H](Cc1ccccc1)NCC2
70.2	35.4	–	O=C1CC[C@H]2c3cc(O)c(O)cc3CCN12
11.4	87.9	–	Oc1cc2c(cc1O)CC[N+](Cc1ccco1)=C2
91.8	18.1	5.1	Oc1cc2c(cc1O)C(c1ccco1)=NCC2
0.5	126	–	O=C1NCCc2cc(O)c(O)cc21
70.6	203	–	OCc1ccc(C2=NCCc3cc(O)c(O)cc32)o1
